High-throughput results from PubChem BioAssay.
Sampled rows, rich in hits. Any-hit rate of the full collection: about 1.8%.
CHRM4 PAM: CHRM4 positive allosteric modulation; activation, % at 3 µM; CHO-K1 hM4/Gqi5, Fluo-8 calcium fluorescence, ACh EC20; 0% = ACh EC20, 100% = maximal ACh; AID 624126; P08173; actives 0.4% (n = 360,000);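 active = activation above its plate's cutoff, the mean activation of sample wells plus 3 SD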
Target sequence (P08173 whole entry, looked up): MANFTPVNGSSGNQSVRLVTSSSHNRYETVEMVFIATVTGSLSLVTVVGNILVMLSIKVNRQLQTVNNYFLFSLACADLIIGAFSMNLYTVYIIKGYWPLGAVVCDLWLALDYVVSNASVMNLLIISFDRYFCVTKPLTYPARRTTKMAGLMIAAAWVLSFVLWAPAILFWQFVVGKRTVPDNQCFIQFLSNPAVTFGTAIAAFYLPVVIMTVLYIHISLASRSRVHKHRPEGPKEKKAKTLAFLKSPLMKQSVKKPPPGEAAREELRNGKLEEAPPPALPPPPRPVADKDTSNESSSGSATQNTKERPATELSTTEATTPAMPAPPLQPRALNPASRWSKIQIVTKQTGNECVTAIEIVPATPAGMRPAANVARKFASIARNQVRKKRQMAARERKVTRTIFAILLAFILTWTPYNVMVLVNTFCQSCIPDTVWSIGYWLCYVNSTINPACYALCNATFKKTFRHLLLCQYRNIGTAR
CHRM5 agonist: agonists of human muscarinic M5 receptor (CHRM5). P08912. CHO-K1 hM5 cells, Fluo-8 calcium fluorescence; 0% DMSO wells, 100% maximal acetylcholine response. activation, % at 3 µM. actives 0.19% (n = 360,000). AID 624037;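 active = activation above the run's mean over test compounds plus 3 SD, cut at about 23% in these data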;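 note: signal is peak over basal fluorescence ratio across the kinetic read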
CHRM5 PAM: CHRM5 positive allosteric modulation | P08912 | actives 0.3% (n = 360,000) | AID 624038 | activation, % at 3 µM | CHO-K1 hM5, Fluo-8 calcium, ACh EC20 PAM; 0% = ACh EC20, 100% = ACh EC100;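 active = activation above the run cutoff, the mean activation of all test compounds plus 3 SD, cut at about 18% in these data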
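system = human M5 receptor in CHO-K1 cells | compound = one concentration, 3 µM final (nominal) | schedule = Post-acetylcholine fluorescence recording 140 s | signal = Fluo-8 calcium dye fluorescence, kinetic read | benchmarks = low control EC20 acetylcholine (0%), high control EC100 acetylcholine (100%) | repeats = singlicate, one well per test compound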
CHRM5 antagonist: CHRM5 antagonism in calcium assay; P08912; CHO-hM5 cells, Fluo-8 calcium fluorescence, ACh EC80; inhibition, % at 3 µM; actives 0.59% (n = 360,000);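 active = inhibition above a per-plate cutoff, the mean of that plate's test compounds plus 3 SD, cut at about 27% in these data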;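 note: 0% = acetylcholine EC80 with DMSO and 100% = DMSO without agonist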
M4 antag: blocks acetylcholine activation of human M4 receptor | inhibition, % at 3 µM | actives 0.73% (n = 360,000) | CHO-hM4 cells, ACh EC80, Fluo-8 calcium fluorescence;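 active = inhibition above its plate's cutoff, the mean inhibition of sample wells plus 3 SD, cut at about 27% in these data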;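 note: 0% = acetylcholine EC80 with DMSO and 100% = DMSO without agonist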
M4 ag: CHRM4 agonism in calcium assay; CHO-K1 hM4/Gqi5, Fluo-8 calcium fluorescence; vehicle 0%, full acetylcholine response 100%; activation, % at 3 µM; actives 0.14% (n = 360,000);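 active = activation above the run mean over all test wells plus 3 SD, cut at about 32% in these data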;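 note: peak over basal fluorescence ratio per well then scaled between controls; 0% = DMSO wells and 100% = acetylcholine at EC100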
The depositor's hits bear a star.

SMILES	CHRM4 PAM	CHRM5 agonist	CHRM5 PAM	CHRM5 antagonist	M4 antag	M4 ag
CCN(CC(=O)Nc1c(F)cccc1F)C(=O)/C=C/c1cn(Cc2ccccc2)nc1-c1cccnc1	1	-3	-6	27*	7	2
CCN(CC)c1ccc(C=C2C(=O)OC(c3ccccc3)OC2=O)cc1 (stereo not given)	8	-2	-8	12	-1	2
Cc1nnc(NC(=O)CSc2nc3ccccc3o2)s1	32*	3	2	-6	6	1
Cc1ccc(CN2CCC(n3nccc3NC(=O)CCOc3ccccc3)CC2)o1	-2	-2	1	3	-6	2
O=C(CN1CCN(c2ccccc2)CC1)Nc1ccc(-n2cnnn2)cc1	0	1	-2	-1	30*	2
CCc1nc2ccc(C(=O)NCCN3CCCC3)cn2c1N(C)Cc1ccc(OC)cc1	-15	-3	-7	-5	56*	1
Cc1ccc(-c2c[n+](CC(=O)Nc3c(C)cccc3C)c3n2CCC3)cc1	-9	-1	16	-15	2	0
CCNC(=O)CN1C(=O)NC(Cc2ccccc2)(Cc2ccccc2)C1=O	-3	1	-3	5	-1	1
NC(=S)NNC(=O)C12CC3CC(CC(C3)C1)C2	-9	6	1	5	10	42*
Cc1c(Cl)c([N+](=O)[O-])nn1CCCC(=O)Nc1c(C)n(C)n(-c2ccccc2)c1=O	-42	-19	-31	17	27*	1
Cn1nc(C(F)(F)F)c(/C=N/OC(=O)c2ccccc2Cl)c1SCc1ccccc1Cl	-33	-7	-16	-4	67*	-1
CC(=O)Nc1c(O)nc(SCC(=O)N2CCCCC2)[nH]c1=O	23*	1	5	-3	-7	1
c1ccc(C2[C@H]3CN(CC4CCCCC4)[C@H](c4ccccc4)C34CC2(c2ccccc2)C4)cc1 (stereo not given in full)	-5	-3	5	-6	7	2
CCN(CC)S(=O)(=O)c1cccc(NC(=O)/C=C/c2cccc([N+](=O)[O-])c2)c1	-18	-1	-19	33*	17	19
COC(=O)C(Cc1ccc(OC(=O)c2ccc(Cl)cc2)cc1)N1Cc2ccccc2C1=O (stereo not given)	-13	-2	-25	30*	28*	10
COc1cc2cc(C(c3nnnn3C3CCCC3)N(C)C3CCCCC3)c(=O)[nH]c2cc1OC (stereo not given)	4	-2	-3	-1	-8	2
COc1cccc(CN2CCNC(=O)C2CC(=O)N(C)C2CCOCC2)c1OC (stereo not given)	-3	-6	-8	28*	7	0
COc1ccccc1C(CNC(=O)c1cccc(S(=O)(=O)NCc2ccccc2)c1)N(C)C (stereo not given)	-6	-11	-33	39*	6	1
O=C(Cn1c2ccccc2c2nc3n(c(=O)c21)CCS3)Nc1ccccc1C(F)(F)F	10	11	19*	8	-7	4
COc1ccc(C(C)(O)c2nc(-c3ccc(OC)c(OC)c3)cs2)cc1 (stereo not given)	25*	0	3	3	-17	1
CC(C)(C)C(=O)Nc1ccc(N2CCCC2)cc1	-22	-5	4	-1	44*	1
C/C(CC1CC(COCC(C)C)OC1=O)=N\Nc1nc(-c2ccccc2)cs1 (stereo not given)	-1	0	-2	1	30*	1
Cc1sc2ncnc(N3CCC(C(=O)Nc4cc(Cl)ccc4Cl)CC3)c2c1C	56*	1	-8	5	34*	36*
C=CCn1nc(C(=O)N2CCOCC2)cc1-c1sc(NC(=O)c2ccccc2)nc1C	1	2	-1	7	-8	4
CC1(c2ccc(OC(F)F)cc2)NC(=O)N(CC(=O)Nc2cccc(F)c2)C1=O (stereo not given)	-23	45*	1	25	26*	98*
SMILES	CHRM4 PAM	CHRM5 agonist	CHRM5 PAM	CHRM5 antagonist	M4 antag	M4 ag
COC(=O)c1cc(C(=O)c2cccc(Cl)c2Cl)cn1C	-6	-4	-6	7	16	-1
CC(C)(C)c1cc(CCC(=O)NNC(=S)NC(=O)c2ccccc2)cc(C(C)(C)C)c1O	-10	14	-10	16	4	37*
CCOC(=O)c1c(NC(=O)CN2CCN(S(=O)(=O)c3cc(Cl)ccc3Cl)CC2)sc(C(=O)N(C)C)c1C	-13	-10	-18	16	41*	8
O=C(O)c1cnn(-c2nc(-c3ccc(F)cc3)cs2)c1C(F)(F)F	23*	-3	4	-6	-6	0
CCOC(=O)C1CCCN(C(=S)Nc2cccc(Cl)c2)C1 (stereo not given)	-4	33*	-12	-2	7	6
O=C1NC[C@@H](CCCCN2C[C@H](Cc3ccc(O)cc3)N(CCc3ccc(O)cc3)C(=O)C2=O)N(CCc2ccccc2)C1=O	5	4	0	1	5	3
COc1ccc(C(C#N)CC(=O)c2ccc(OC)c(OCc3ccccc3)c2)cc1OC (stereo not given)	1	0	-1	-7	-11	1
COCCNC(=O)C(c1ccc(C)o1)N(Cc1ccc(F)cc1)C(=O)Cn1nnc2ccccc21 (stereo not given)	1	-5	22*	1	-8	2
COc1ccc(-c2coc3c(C(=O)NCc4cccs4)cccc23)c(C)c1	-7	-1	-14	13	17	5
CCN(CC)c1ccc(/C=C/C(=O)c2ccc(Br)cc2)cc1	-17	113*	-18	67*	67*	94*
O=C(NCCCN1CCOCC1)c1ccc(Sc2ccc(F)cc2)c([N+](=O)[O-])c1	-9	-6	-1	-7	1	3
COc1ccccc1Cc1c(C2CCCCC2)nc2c3ccccc3ccn12	1	-3	18*	1	-3	-1
S=C(Nc1cccc2ccccc12)NN1CCCCCC1	-17	-10	-27	9	35*	-1
NCCC(=O)N1c2ccccc2Sc2ccc(Cl)cc21	-14	-20	-33	61*	38*	14
